Results taken from ChEMBL document CHEMBL1909507, “Substituted phenyl 4-(2-oxoimidazolidin-1-yl)benzenesulfonamides as antimitotics. Antiproliferative, antiangiogenic and antitumoral activity, and quantitative structure-activity relationships” (Eur J Med Chem, 2011).
Activity calls are given as the source filed them. No cut-off for these calls is given here.

What was measured:
MDA-MB-231 [1] = assay: Displacement of N,N'-ethylenebis(iodoacetamide) from beta-tubulin colchicine-binding site in human MDA-MB-231 cells at 1000 times IC50 preincubated for 2 hrs before N,N'-ethylenebis(iodoacetamide) addition measured after 1.5 hrs by chemiluminescence assay; format: cell-based
Method in brief: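 EBI (100, final) was added for 1.5 h at 37 °C with drug present; control was 0.5% DMSO. Sonicated lysates (20 µg protein) were run on 10% SDS-PAGE and blotted with anti-β-tubulin TUB 2.1. The β-tubulin–EBI adduct was scored by ECL.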

M21 [2] = assay: Cell cycle arrest in human M21 cells assessed as accumulation at G2/M phase at 5 times IC50 after 24 hrs using propidium iodide staining by flow cytometric analysis (reference value: 9%); format: functional
Method in brief: (§1)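 Cells were trypsinized, fixed in ice-cold ethanol, treated with RNase, and stained with propidium iodide (1 mg/mL stock) for 1 h on ice. Cell-cycle distribution was measured by flow cytometry.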

M21 [3] = assay: Cell cycle arrest in human M21 cells assessed as accumulation at G0/G1 phase at 5 times IC50 after 24 hrs using propidium iodide staining by flow cytometric analysis (reference value: 61%); format: functional; method in brief: as §1
HT-1080 [4] = assay: Antitumor activity against human HT1080 cells xenografted in chicken chorioallantoic membrane assessed as inhibition of tumor growth at 1 to 3 ug, iv measured on day 17 by CAM assay; format: functional
Method in brief: (§2)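 Fertilized chicken eggs were incubated 10 days, then 3.5 × 10⁵ HT-1080 cells/egg were applied to the exposed chorioallantoic membrane. On day 11, drug was given iv in DMSO diluted in excipient (ethanol:cremophor:PBS 6.25:6.25:87.5). Read-out was tumor wet weight as % of untreated eggs, plus chick mortality. Data were pooled from two independent experiments of 10–12 eggs each.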

HT-1080 [5] = assay: Antiangiogenic activity in human HT1080 cells xenografted in chicken chorioallantoic membrane assessed as vascular disruption at 1 to 3 ug, iv measured on day 17 by CAM assay; format: functional
M21 [6] = assay: Disruption of cytoskeleton microtubule structure of human M21 cells at 5 times IC50 after 16 hrs by indirect immunofluorescence assay; format: functional, cell-based
Method in brief: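 Cells were fixed in 3.7% formaldehyde, permeabilized with saponin, and stained with anti-β-tubulin TUB 2.1, Alexa-488 anti-mouse secondary and DAPI. Fluorescence microscopy was used for imaging.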

M21 [7] = assay: Cell cycle arrest in human M21 cells assessed as accumulation at S phase at 5 times IC50 after 24 hrs using propidium iodide staining by flow cytometric analysis (reference value: 30%); format: functional; method in brief: as §1
[8] = Toxicity against fertilized chicken embryo assessed as mortality at 3 ug, iv by CAM assay; format: organism-based, Gallus gallus; conditions: in vivo, read-out: Activity
Method in brief: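 HT-1080 fibrosarcoma cells (3.5 × 10⁵ cells/egg) grafted onto the chorioallantoic membrane of fertilized chicken eggs (10 days preincubation). On day 11, drug in DMSO diluted into excipient (ethanol:cremophor:PBS 6.25:6.25:87.5) given iv at 3 µg per egg. Chick mortality recorded over 7-day tumor growth period. Untreated eggs as negative controls and for normalization. Cumulative results from two independent experiments, 10–12 eggs each.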

HT-1080 [9] = assay: Antiproliferative activity against human HT1080 after 48 hrs by SRB assay; format: functional, cell-based; conditions: HT-1080, 48 h
Method in brief: (§3)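 Adherent cells were seeded per line (e.g. HT-29 5000, M21 3500, MCF7 7500, CHO and CHO-VV 3-2 and CHO-TAX 5-6 1000 cells/well) and grown 24 h at 37 °C, 5% CO₂. DMSO-solubilized drug was diluted in medium and added at 1000–0.98 nM for 48 h. Cells were fixed with cold 10% TCA and stained with 0.1% sulforhodamine B, with absorbance read at 530–565 nm.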

DU-145 = assay: Antiproliferative activity against human DU145 after 48 hrs by SRB assay; format: functional, cell-based; conditions: DU-145, 48 h
[10] = Antiproliferative activity against mouse B16F0 after 48 hrs by SRB assay
MDA-MB-231 [11] = assay: Antiproliferative activity against human MDA-MB-231 after 48 hrs by SRB assay; format: functional, cell-based; conditions: MDA-MB-231, 48 h
[12] = Antiproliferative activity against human multidrug-resistant CEM/VLB cells after 48 hrs by SRB assay; format: functional
CHO-TAX 5-6 [13] = assay: Ratio of IC50 for paclitaxel-resistant CHO-TAX 5-6 cells to IC50 for CHO cells; format: functional, Cricetulus griseus
Method in brief: (§4)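 Each ratio is the IC50 in the resistant line divided by the IC50 in its parental line (CHO for CHO-TAX 5-6 and CHO-VV 3-2; CEM for CEM-VLB).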

CHO-TAX 5-6 [14] = assay: Antiproliferative activity against paclitaxel-resistant CHO-TAX 5-6 cells after 48 hrs by SRB assay; format: functional, cell-based; conditions: Cricetulus griseus, CHO-TAX 5-6, 48 h; method in brief: as §3
CCRF-CEM [15] = assay: Antiproliferative activity against human CEM after 48 hrs by SRB assay; format: functional, cell-based
HT-1080 [16] = assay: Antitumor activity against human HT1080 cells xenografted in chicken chorioallantoic membrane assessed as inhibition of tumor growth at 3 ug, iv measured on day 17 by CAM assay; format: functional; method in brief: as §2
L1210 = assay: Antiproliferative activity against mouse L1210 after 48 hrs by SRB assay; format: functional, cell-based; conditions: L1210, 48 h
CHO-VV 3-2 [17] = assay: Antiproliferative activity against colchicine and vinblastine-resistant CHO-VV 3-2 cells after 48 hrs by SRB assay; format: functional, cell-based; conditions: Cricetulus griseus, CHO-VV 3-2, 48 h; method in brief: as §3
[18] = Antiproliferative activity against mouse P388D1 after 48 hrs by SRB assay; conditions: P388D1, 48 h
CHO-VV 3-2 [19] = assay: Ratio of IC50 for colchicine and vinblastine-resistant CHO-VV 3-2 cells to IC50 for CHO cells; format: functional, Cricetulus griseus; method in brief: as §4
MCF7 = assay: Antiproliferative activity against human MCF7 cells after 48 hrs by SRB assay; format: functional, cell-based; conditions: MCF7, 48 h; method in brief: as §3
CHO = assay: Antiproliferative activity against Chinese hamster CHO after 48 hrs by SRB assay; conditions: Cricetulus griseus
K562 = assay: Antiproliferative activity against human K562 after 48 hrs by SRB assay; format: functional, cell-based; conditions: K562, 48 h
CCRF-CEM [20] = assay: Ratio of IC50 for human multidrug-resistant CEM/VLB cells to IC50 for human CEM cells; format: functional; method in brief: as §4
HT-29 = assay: Antiproliferative activity against human HT-29 cells after 48 hrs by SRB assay; format: functional, cell-based; conditions: HT-29, 48 h; method in brief: as §3
SK-OV-3 = assay: Antiproliferative activity against human SKOV3 after 48 hrs by SRB assay; format: functional, cell-based; conditions: SK-OV-3, 48 h; method in brief: as §3
M21 [21] = assay: Antiproliferative activity against human M21 cells after 48 hrs by SRB assay; format: functional, cell-based; conditions: M21, 48 h; method in brief: as §3

Row | Compound | Activity (MDA-MB-231 [1]) | Activity (M21 [2]) [%] | Activity (M21 [3]) [%] | Activity (M21 [6]) | Activity (M21 [7]) [%] | mortality [8] [%] | IC50 (HT-1080 [9]) [nM] | IC50 (DU-145) [nM] | IC50 [10] [nM] | IC50 (MDA-MB-231 [11]) [nM] | IC50 [12] [nM] | Ratio IC50 (CHO-TAX 5-6 [13]) | IC50 (CHO-TAX 5-6 [14]) [nM] | IC50 (CCRF-CEM [15]) [nM] | IC50 (L1210) [nM] | IC50 (CHO-VV 3-2 [17]) [nM] | IC50 [18] [nM] | Ratio IC50 (CHO-VV 3-2 [19]) | IC50 (MCF7) [nM] | IC50 (CHO) [nM] | further results
1 | COc1ccc(/C=C\c2cc(OC)c(OC)c(OC)c2)cc1O [COMBRETASTATIN A4] | Active | 98 | 2 | Active | 0 | 45 |  |  |  |  |  |  |  |  |  |  |  |  |  |  | growth inhibition (GI) (HT-1080 [4]): 45%; Activity (HT-1080 [5]): 48%
2 | O=C1NCCN1c1ccc(S(=O)(=O)Nc2cccc(Br)c2)cc1 | Active | 78 | 2 | Active | 20 | 24 | 170 | 340 | 270 | 290 | 250 | 0.3 | 76 | 110 | 99 | 270 | 90 | 1.1 | 100 | 250 | growth inhibition (GI) (HT-1080 [16]): 19%; IC50 (K562): 87 nM; Ratio IC50 (CCRF-CEM [20]): 2.3; IC50 (HT-29): 77 nM; IC50 (SK-OV-3): 170 nM; IC50 (M21 [21]): 59 nM
3 | O=C1NCCN1c1ccc(S(=O)(=O)Nc2cccc(Cl)c2)cc1 | Active | 62 | 5 | Active | 33 | 8 | 68 | 230 | 190 | 200 | 170 | 0.6 | 58 | 77 | 77 | 150 | 78 | 1.6 | 79 | 96 | inhibition (HT-1080 [16]): inactive; IC50 (K562): 69 nM; Ratio IC50 (CCRF-CEM [20]): 2.2; IC50 (HT-29): 55 nM; IC50 (SK-OV-3): 70 nM; IC50 (M21 [21]): 25 nM
4 | COc1cc(NS(=O)(=O)c2ccc(N3CCNC3=O)cc2)cc(OC)c1OC | Active | 74 | 12 | Active | 12 | 40 | 17 | 51 | 58 | 45 | > 250 | 0.89 | 170 | 23 | 21 | > 250 | 38 | >1.3 | 18 | 190 | growth inhibition (GI) (HT-1080 [16]): 25%; IC50 (K562): 19 nM; Ratio IC50 (CCRF-CEM [20]): >11; IC50 (HT-29): 21 nM; IC50 (SK-OV-3): 22 nM; IC50 (M21 [21]): 13 nM
5 | Cc1ccc(C)c(NS(=O)(=O)c2ccc(N3CCNC3=O)cc2)c1 | Active | 79 | 1 | Active | 20 | 27 | 65 | 1610 | 86 | 110 | 120 | 0.7 | 54 | 74 | 81 | 110 | 79 | 1.4 | 48 | 77 | inhibition (HT-1080 [16]): inactive; IC50 (K562): 72 nM; Ratio IC50 (CCRF-CEM [20]): 1.6; IC50 (HT-29): 46 nM; IC50 (SK-OV-3): 72 nM; IC50 (M21 [21]): 27 nM
